Test results taken from paper PMC8458982 (The Journal of Biological Chemistry, 2021).
Changes are numbered by the printed parent chain. Where “and” joins values, the source holds several entries; their conditions need not be identical. Identical values can stand only once.

Key:
[1] = target: T1, mouse TRPC6 (mTRPC6-WT) (Mus musculus, UniProt Q61143); assay: whole-cell patch-clamp, mTRPC6-WT expressed in HEK293 cells; type: cell-based
T1 sequence (Q61143 1-930): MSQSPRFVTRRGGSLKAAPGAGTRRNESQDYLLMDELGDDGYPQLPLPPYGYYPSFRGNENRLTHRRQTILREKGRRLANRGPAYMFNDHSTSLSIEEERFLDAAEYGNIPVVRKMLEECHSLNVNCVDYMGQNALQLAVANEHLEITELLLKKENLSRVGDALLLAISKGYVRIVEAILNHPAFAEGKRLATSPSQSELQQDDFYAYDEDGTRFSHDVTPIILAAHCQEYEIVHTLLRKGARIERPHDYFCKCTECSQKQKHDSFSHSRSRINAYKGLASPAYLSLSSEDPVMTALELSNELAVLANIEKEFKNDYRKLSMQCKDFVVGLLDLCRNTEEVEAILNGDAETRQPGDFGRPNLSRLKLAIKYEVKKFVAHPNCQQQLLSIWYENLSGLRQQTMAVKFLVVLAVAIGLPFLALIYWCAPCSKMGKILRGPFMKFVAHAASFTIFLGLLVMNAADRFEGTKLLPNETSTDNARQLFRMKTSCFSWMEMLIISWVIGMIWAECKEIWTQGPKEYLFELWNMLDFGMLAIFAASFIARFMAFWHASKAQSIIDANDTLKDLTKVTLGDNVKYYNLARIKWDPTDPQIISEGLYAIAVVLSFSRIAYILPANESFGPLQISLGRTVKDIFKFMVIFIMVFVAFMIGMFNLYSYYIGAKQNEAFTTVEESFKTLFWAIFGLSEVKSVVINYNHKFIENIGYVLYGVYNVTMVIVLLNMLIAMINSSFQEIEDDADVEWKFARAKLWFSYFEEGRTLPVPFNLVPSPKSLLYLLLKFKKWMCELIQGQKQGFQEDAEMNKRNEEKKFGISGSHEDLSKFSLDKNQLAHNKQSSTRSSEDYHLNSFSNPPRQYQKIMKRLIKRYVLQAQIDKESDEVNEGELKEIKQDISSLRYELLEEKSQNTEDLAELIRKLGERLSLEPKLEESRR
Outline: (§1)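 Transiently transfected HEK293 cells expressing mouse or human TRPC6 WT, or sequence-verified mouse point mutants, recorded 24–48 h post-transfection. Conventional whole-cell clamp at −60 mV and 23 °C, gap-free; test compound applied by Y-tube. Pipette: CsCl/HEPES/BAPTA, 400 nM free Ca2+, pH 7.2. Bath: NaCl-based, 2 mM CaCl2, pH 7.4. EC50 from Hill fit of concentration–current data. Mutant screen used current ratios (10/5 μM or 3/1 μM). At least 3 transfection batches.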

[2] = target: T2, mTRPC6 mutant ^mE672D (Mus musculus, UniProt Q61143, E672D); assay: whole-cell patch-clamp, mTRPC6 mutant E672D; type: cell-based
T2 sequence (Q61143 1-930 E672D): T1 sequence (Q61143 1-930) with E672D
Outline: as §1

[3] = target: mTRPC6 mutant ^mY704W (Mus musculus, UniProt Q61143, Y704W); assay: whole-cell patch-clamp, mTRPC6 mutant Y704W; type: cell-based
Chain of mTRPC6 mutant ^mY704W (Q61143 whole entry Y704W): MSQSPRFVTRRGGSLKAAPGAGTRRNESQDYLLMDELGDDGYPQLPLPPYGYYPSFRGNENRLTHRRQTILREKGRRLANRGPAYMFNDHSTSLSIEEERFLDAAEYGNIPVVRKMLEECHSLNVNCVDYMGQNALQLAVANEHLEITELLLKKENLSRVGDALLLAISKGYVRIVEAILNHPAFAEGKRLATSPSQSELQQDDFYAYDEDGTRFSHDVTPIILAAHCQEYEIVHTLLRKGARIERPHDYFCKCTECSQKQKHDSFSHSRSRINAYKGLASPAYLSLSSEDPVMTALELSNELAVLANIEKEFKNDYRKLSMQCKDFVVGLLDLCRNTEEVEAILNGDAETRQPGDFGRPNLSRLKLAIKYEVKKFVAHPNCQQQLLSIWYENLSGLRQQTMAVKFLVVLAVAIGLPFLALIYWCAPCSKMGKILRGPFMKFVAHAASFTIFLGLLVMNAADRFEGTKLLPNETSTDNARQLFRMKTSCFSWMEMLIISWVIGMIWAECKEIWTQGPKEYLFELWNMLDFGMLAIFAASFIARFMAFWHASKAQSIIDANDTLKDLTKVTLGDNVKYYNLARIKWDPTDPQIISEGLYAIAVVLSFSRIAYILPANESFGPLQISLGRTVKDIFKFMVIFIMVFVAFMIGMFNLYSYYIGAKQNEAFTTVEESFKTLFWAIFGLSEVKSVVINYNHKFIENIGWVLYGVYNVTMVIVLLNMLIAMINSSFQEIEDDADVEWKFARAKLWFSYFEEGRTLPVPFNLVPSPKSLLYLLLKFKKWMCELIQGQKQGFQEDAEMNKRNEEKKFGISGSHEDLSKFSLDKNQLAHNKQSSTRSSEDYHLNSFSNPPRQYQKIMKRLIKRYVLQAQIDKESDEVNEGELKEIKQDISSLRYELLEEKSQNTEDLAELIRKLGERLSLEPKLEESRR
Outline: as §1

[4] = tested on: mTRPC6 mutant ^mK688R; assay: whole-cell patch-clamp, mTRPC6 mutant K688R; type: cell-based, mouse; conditions: ^mK688R (S3 pocket)
Outline: as §1

[5] = target: mTRPC6 mutant ^mF678W (Mus musculus, UniProt Q61143, F678W); assay: whole-cell patch-clamp, mTRPC6 mutant F678W; type: cell-based; conditions: saturated agonist
Chain of mTRPC6 mutant ^mF678W (Q61143 whole entry F678W): as the sequence (Q61143 whole entry Y704W) above, with F678W, W704Y counted along it
Outline: as §1

[6] = target: hTRPC6 mutant ^hE672C (Homo sapiens, UniProt Q9Y210, E672C); assay: whole-cell patch-clamp, hTRPC6 mutant E672C; type: cell-based
Chain of hTRPC6 mutant ^hE672C (Q9Y210 whole entry E672C): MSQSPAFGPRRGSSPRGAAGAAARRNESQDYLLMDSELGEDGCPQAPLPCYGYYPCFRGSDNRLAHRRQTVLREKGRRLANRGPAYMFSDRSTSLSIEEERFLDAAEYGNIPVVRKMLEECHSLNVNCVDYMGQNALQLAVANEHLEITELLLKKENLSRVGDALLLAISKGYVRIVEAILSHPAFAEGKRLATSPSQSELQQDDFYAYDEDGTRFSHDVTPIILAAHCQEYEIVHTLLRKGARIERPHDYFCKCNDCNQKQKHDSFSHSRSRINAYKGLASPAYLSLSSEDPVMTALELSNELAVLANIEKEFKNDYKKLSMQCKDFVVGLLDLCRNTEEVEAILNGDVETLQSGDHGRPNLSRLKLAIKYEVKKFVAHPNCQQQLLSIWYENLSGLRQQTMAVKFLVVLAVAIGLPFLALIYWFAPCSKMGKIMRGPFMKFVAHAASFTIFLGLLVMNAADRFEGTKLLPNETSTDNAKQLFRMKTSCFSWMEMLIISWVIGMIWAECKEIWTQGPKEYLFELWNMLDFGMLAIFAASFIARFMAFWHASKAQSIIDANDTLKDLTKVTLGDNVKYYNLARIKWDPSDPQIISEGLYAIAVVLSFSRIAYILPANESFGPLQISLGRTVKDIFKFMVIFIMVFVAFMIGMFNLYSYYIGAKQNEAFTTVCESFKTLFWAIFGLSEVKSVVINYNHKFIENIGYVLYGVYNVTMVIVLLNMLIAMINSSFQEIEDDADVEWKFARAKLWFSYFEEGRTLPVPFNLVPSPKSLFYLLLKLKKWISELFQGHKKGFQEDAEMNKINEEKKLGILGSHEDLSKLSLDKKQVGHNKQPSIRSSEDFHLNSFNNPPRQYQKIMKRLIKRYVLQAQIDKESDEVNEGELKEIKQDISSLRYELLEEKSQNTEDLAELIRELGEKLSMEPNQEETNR

[7] = target: hTRPC6 mutant ^hE673D (Homo sapiens, UniProt Q9Y210, E673D); assay: whole-cell patch-clamp, hTRPC6 mutant E673D; type: cell-based
Chain of hTRPC6 mutant ^hE673D (Q9Y210 whole entry E673D): as the sequence (Q9Y210 whole entry E672C) above, with C672E, E673D counted along it

[8] = target: T3, TRPC6 (Mus musculus, UniProt Q61143); assay: macro-patch recordings in outside-out and inside-out configurations; type: cell-based
T3 sequence (Q61143 1-930): T1 sequence (Q61143 1-930)
Outline: (§2)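 Excised outside-out or inside-out patches (macro-patch or single-channel) from transfected HEK293 cells, 24–48 h post-transfection, 23 °C. Polished borosilicate pipettes of 8–12 MΩ; holding potential −60 mV. Same solutions as whole-cell recordings (CsCl-based internal, 400 nM free Ca2+, pH 7.2; NaCl-based external, pH 7.4). Sampled at 50 kHz, 2 kHz filter, low-pass 300 Hz; unitary current and conductance measured.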

[9] = target: mTRPC6^W679F (Mus musculus, UniProt Q61143, W679F); assay: single-channel outside-out recording, mTRPC6 W679F; type: cell-based; conditions: 100 μM agonist, −60 mV
Chain of mTRPC6^W679F (Q61143 whole entry W679F): as the sequence (Q61143 whole entry Y704W) above, with W679F, W704Y counted along it
Outline: as §2

CCOC(=O)N1CCC(c2cc(O)n3nc(C)c(-c4ccc(F)cc4)c3n2)CC1 [M085, Ethyl 4-(3-(4-fluorophenyl)-7-hydroxy-2-methylpyrazolo[1,5-a]pyrimidin-5-yl)piperidine-1-carboxylate] was tested, and the EC50 ([1]; EC50 of channel activation, mTRPC6-WT, whole-cell, −60 mV, Hill fit) was ~5 µM and 3.8 µM, the “ratio of M085 activation current I10 μM/I5 μM” value ([1]; mTRPC6-WT) was 1.65 ± 0.21 and the “Imax (maximal current density)” value ([1]; mTRPC6-WT, 30 μM M085 (saturated)) was 75.11 ± 14.20 pA/pF. The “effect of DTNB on agonist-mediated activation” value ([1]; mTRPC6-WT, DTNB covalent modification) was “no effect”, the saturation concentration ([1]; mTRPC6 activation) was “approximately 10 μM” and the EC50 [2] was 25.1 ± 5.64 µM. The “ratio of M085 activation current I10 μM/I5 μM” value ([2]; ^mE672D (S2 pocket)) was 3.27 ± 0.91, the “Imax (maximal current density)” value ([2]; ^mE672D, 100 μM agonist) was 10.28 ± 1.19 pA/pF and the EC50 [3] was 26.7 ± 4.04 µM. The “Imax (maximal current density)” value ([3]; ^mY704W, 100 μM agonist) was 3.27 ± 1.12 pA/pF, the “ratio of M085 activation current I10 μM/I5 μM” value [4] was 1.80 ± 0.22 and the “agonist-induced current (channel function)” value [5] was “complete loss of function”. For the same compound, the EC50 [6] was 50.2 ± 6.65 µM, the EC50 [7] was 22.1 ± 5.46 µM and the “current in inside-out configuration” value ([8]; 100 μM agonist, inside-out macro-patch) was “no currents were recorded”. For the same compound, the “current in outside-out configuration” value ([8]; 100 μM agonist, outside-out macro-patch) was “could be recorded”, the cell membrane permeability ([8]; implied from inside-out/outside-out recordings) was “relatively low” and the unit current [9] was “did not record unit currents”.
